Values after ≈ are worked out from the molar mass of the structure shown.
Columns and labels:
[1] = system: MCF7; assay: Percent control of human mammary adenocarcinoma MCF-7 cell line proliferation at 3 ng/mL; type: functional
In short: (§1)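 MCF-7 human mammary adenocarcinoma cells (5 · 10^3) seeded in 24-well plates in RPMI-1640 with 10% fetal calf serum, penicillin (50 unit/mL) and streptomycin, 37 C, 5% CO2. Compounds added 3 h after plating. After 24 h exposure, medium replaced and cultures incubated a further 72 h. Cell population measured by MTT absorbance. IC50 values calculated from the data.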

[2] = system: MCF7; assay: Percent control of human mammary adenocarcinoma MCF-7 cell line proliferation at 30 ng/mL; type: functional; in short: as §1
[3] = system: MCF7; assay: Percent control of human mammary adenocarcinoma MCF-7 cell line proliferation at 300 ng/mL; type: functional; in short: as §1
[4] = system: MCF7; assay: Concentration required to inhibit proliferation of human mammary adenocarcinoma MCF-7 cell line was determined using MTT assay; type: functional, cell-based; in short: as §1
[5] = system: MCF7; assay: Percent control of human mammary adenocarcinoma MCF-7 cell line proliferation at 0.3 ng/mL; type: functional; in short: as §1

COc1c(NC2CC(O[C@H]3C[C@](O)(C(C)=O)Cc4c(O)c5c(c(O)c43)C(=O)c3c(O)cccc3C5=O)OC(C)C2O)c(=O)c1=O (stereo partly drawn)
Control [1]: 89.7%
Control [2]: 81%
Control [3]: 46.3%
IC50 [4]: 0.299 µg/mL (≈ 0.48 µM)

COc1cccc2c1C(=O)c1c(O)c3c(c(O)c1C2=O)C[C@@](O)(C(C)=O)C[C@@H]3OC1CC(/N=c2/c(O)c(O)/c2=N/C2CC(O[C@@H]3C[C@@](O)(C(C)=O)Cc4c(O)c5c(c(O)c43)C(=O)c3c(OC)cccc3C5=O)OC(C)C2O)C(O)C(C)O1 (stereo partly drawn)
Control [1]: 72.7%
Control [2]: 60.7%
Control [3]: 42%
IC50 [4]: 0.109 µg/mL (≈ 0.0958 µM)

COc1cccc2c1C(=O)c1c(O)c3c(c(O)c1C2=O)C[C@@](O)(C(=O)CO)C[C@@H]3OC1CC(/N=c2/c(O)c(O)/c2=N/C2CC(O[C@@H]3C[C@@](O)(C(=O)CO)Cc4c(O)c5c(c(O)c43)C(=O)c3c(OC)cccc3C5=O)OC(C)C2O)C(O)C(C)O1 (stereo partly drawn)
Control [1]: 88%
Control [2]: 84.5%
Control [3]: 68.4%
IC50 [4]: > 0.3 µg/mL

COc1cccc2c1C(=O)c1c(O)c3c(c(O)c1C2=O)C[C@@](O)(C(=O)CO)C[C@@H]3OC1CC(/N=c2/c(O)c(O)/c2=N\CCCCCC/N=c2\c(O)c(O)\c2=N\C2CC(O[C@H]3C[C@](O)(C(=O)CO)Cc4c(O)c5c(c(O)c43)C(=O)c3c(OC)cccc3C5=O)OC(C)C2O)C(O)C(C)O1 (stereo partly drawn)
Control [1]: 87%
Control [2]: 86.1%
Control [3]: 82.4%
IC50 [4]: > 0.3 µg/mL

COc1cccc2c1C(=O)c1c(O)c3c(c(O)c1C2=O)C[C@@](O)(C(C)=O)C[C@@H]3OC1CC(/N=c2/c(O)c(O)/c2=N\CCCCCC/N=c2\c(O)c(O)\c2=N\C2CC(O[C@H]3C[C@](O)(C(C)=O)Cc4c(O)c5c(c(O)c43)C(=O)c3c(OC)cccc3C5=O)OC(C)C2O)C(O)C(C)O1 (stereo partly drawn)
Control [1]: 104%
Control [2]: 50%
Control [3]: 32%
IC50 [4]: 0.087 µg/mL (≈ 0.0655 µM)

CC(=O)[C@]1(O)Cc2c(O)c3c(c(O)c2[C@@H](OC2CC(N)C(O)C(C)O2)C1)C(=O)c1c(O)cccc1C3=O.Cl (stereo partly drawn)
Control [1]: 93.2%
Control [2]: 77%
Control [5]: 107%
Control [3]: 9.1%
IC50 [4]: 0.0483 µg/mL

COc1cccc2c1C(=O)c1c(O)c3c(c(O)c1C2=O)C[C@@](O)(C(C)=O)C[C@@H]3OC1CC(Nc2c(OC)c(=O)c2=O)C(O)C(C)O1 (stereo in doubt; 5)
Control [1]: 85%
Control [2]: 74.7%
Control [3]: 77.8%
IC50 [4]: > 0.3 µg/mL

COc1cccc2c1C(=O)c1c(O)c3c(c(O)c1C2=O)C[C@@](O)(C(=O)CO)C[C@@H]3O[C@H]1C[C@H](N)[C@H](O)[C@H](C)O1.Cl [DOXORUBICIN HYDROCHLORIDE]
Control [1]: 41%
Control [2]: 35.3%
Control [5]: 74.7%
Control [3]: 14.9%

— ChEMBL document CHEMBL1137858, “Formation of squaric acid amides of anthracycline antibiotics. Synthesis and cytotoxic properties” (Bioorg Med Chem Lett, 2004)
